Laboratory results taken from ChEMBL document CHEMBL3525950, “Autoinhibition of CYP3A4 leads to important role of CYP2C8 in imatinib metabolism: variability in CYP2C8 activity may alter plasma concentrations and response” (Drug Metab Dispos, 2013).

Columns and labels:
Cytochrome P450 2C8 [1] = molecular target: T1, Cytochrome P450 2C8 (Homo sapiens, UniProt P10632); assay: Activity of human recombinant CYP2C8 in supersomes assessed as intrinsic clearance for enzyme-mediated drug metabolism by LC/MS analysis; format: ADME
T1 sequence (P10632 whole entry): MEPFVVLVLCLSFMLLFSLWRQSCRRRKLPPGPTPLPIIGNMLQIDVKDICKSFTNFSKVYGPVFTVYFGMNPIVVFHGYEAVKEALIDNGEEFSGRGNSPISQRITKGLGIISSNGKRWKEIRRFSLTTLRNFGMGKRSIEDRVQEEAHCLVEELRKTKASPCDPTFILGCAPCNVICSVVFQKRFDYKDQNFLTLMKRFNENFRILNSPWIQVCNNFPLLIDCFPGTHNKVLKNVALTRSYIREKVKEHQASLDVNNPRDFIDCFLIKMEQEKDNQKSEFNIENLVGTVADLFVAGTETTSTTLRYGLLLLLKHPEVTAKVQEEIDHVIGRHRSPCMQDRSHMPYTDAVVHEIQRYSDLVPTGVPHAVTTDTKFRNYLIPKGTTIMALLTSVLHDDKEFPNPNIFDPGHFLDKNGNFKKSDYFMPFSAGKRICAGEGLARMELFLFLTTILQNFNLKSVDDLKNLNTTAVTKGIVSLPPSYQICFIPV
Method in brief: (§1)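 N-DMI formation kinetics: imatinib 0.10–320 µM with CYP2C8 (33 pmol/ml, 4 min), CYP3A4 (13 pmol/ml, 3 min) or CYP3A5 (10 pmol/ml, 30 min), 0.1 mg/ml protein. Run in phosphate pH 7.4 with 1 mM NADPH at 37°C, in triplicate, read by LC-MS/MS. Fits used substrate-inhibition (CYP2C8, CYP3A4) or Michaelis–Menten (CYP3A5) models; CLint = Vmax/Km.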

Cytochrome P450 1A2 [2] = molecular target: T2, Cytochrome P450 1A2 (Homo sapiens, UniProt P05177); assay: Activity of human recombinant CYP1A2 in supersomes assessed as intrinsic clearance for enzyme-mediated drug metabolism by LC/MS analysis
T2 sequence (P05177 whole entry): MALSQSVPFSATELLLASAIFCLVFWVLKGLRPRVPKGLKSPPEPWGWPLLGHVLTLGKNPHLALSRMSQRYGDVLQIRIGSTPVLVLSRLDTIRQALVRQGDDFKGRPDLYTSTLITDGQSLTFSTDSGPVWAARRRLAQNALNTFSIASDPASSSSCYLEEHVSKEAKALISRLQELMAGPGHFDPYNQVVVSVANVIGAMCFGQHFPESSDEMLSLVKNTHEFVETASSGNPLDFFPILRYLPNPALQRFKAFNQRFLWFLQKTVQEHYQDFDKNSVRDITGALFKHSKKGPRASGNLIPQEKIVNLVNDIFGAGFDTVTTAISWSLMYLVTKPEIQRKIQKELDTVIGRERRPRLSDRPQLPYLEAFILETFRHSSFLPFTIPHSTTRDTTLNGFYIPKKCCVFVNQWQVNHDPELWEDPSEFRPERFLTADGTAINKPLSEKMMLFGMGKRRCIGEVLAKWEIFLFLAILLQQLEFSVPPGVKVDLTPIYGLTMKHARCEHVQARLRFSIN

CYP2C8 = assay: Fraction unbound in human liver microsomes containing CYP2C8 after 60 mins; format: ADME
Cytochrome P450 3A5 [3] = molecular target: T3, Cytochrome P450 3A5 (Homo sapiens, UniProt P20815); assay: Activity of human recombinant CYP3A5 in supersomes assessed as intrinsic clearance for enzyme-mediated drug metabolism by LC/MS analysis; format: ADME; method in brief: as §1
Cytochrome P450 2C8 [4] = molecular target: T1, Cytochrome P450 2C8; assay: Activity of human recombinant CYP2C8 in supersomes assessed as enzyme-mediated drug metabolism at 0.05 to 0.1 uM after 30 mins by LC/MS analysis; format: ADME; conditions: 0.5 h
Method in brief: (§2)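 Recombinant P450 (CYP1A2 50, CYP2C8 158, CYP2D6 72, CYP3A4 66, CYP3A5 50 pmol/ml; 0.5 mg/ml protein) incubated with 0.1 µM N-DMI, and also 0.05 µM with CYP2C8/3A4/3A5. Run in 0.1 M sodium phosphate pH 7.4 with 1 mM NADPH at 37°C, in triplicate. N-DMI depletion was followed by LC-MS/MS; k_dep was fitted over 0–30 min and CLint = k_dep/[P450].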

CYP1A2 = assay: Fraction unbound in human liver microsomes containing CYP1A2 after 60 mins; format: ADME
CYP2D6 = assay: Fraction unbound in human liver microsomes containing CYP2D6 after 60 mins; format: ADME
Cytochrome P450 3A4 [5] = molecular target: T4, Cytochrome P450 3A4 (Homo sapiens, UniProt P08684); assay: Activity of human recombinant CYP3A4 in supersomes assessed as enzyme-mediated drug metabolism at 0.05 to 0.1 uM after 30 mins by LC/MS analysis; format: ADME; conditions: 0.5 h; method in brief: as §2
Cytochrome P450 2D6 [6] = molecular target: T5, Cytochrome P450 2D6 (Homo sapiens, UniProt P10635); assay: Activity of human recombinant CYP2D6 in supersomes assessed as enzyme-mediated drug metabolism at 0.05 to 0.1 uM after 30 mins by LC/MS analysis; format: ADME; conditions: 0.5 h; method in brief: as §2
Cytochrome P450 1A2 [7] = molecular target: T2, Cytochrome P450 1A2; assay: Activity of human recombinant CYP1A2 in supersomes assessed as enzyme-mediated drug metabolism at 0.05 to 0.1 uM after 30 mins by LC/MS analysis; format: ADME; conditions: 0.5 h; method in brief: as §2
Cytochrome P450 3A5 [8] = molecular target: T3, Cytochrome P450 3A5; assay: Activity of human recombinant CYP3A5 in supersomes assessed as enzyme-mediated drug metabolism at 0.05 to 0.1 uM after 30 mins by LC/MS analysis; format: ADME; conditions: 0.5 h; method in brief: as §2
CYP3A4 = assay: Fraction unbound in human liver microsomes containing CYP3A4 after 60 mins; format: ADME
Cytochrome P450 2D6 [9] = molecular target: T5, Cytochrome P450 2D6; assay: Activity of human recombinant CYP2D6 in supersomes assessed as intrinsic clearance for enzyme-mediated drug metabolism by LC/MS analysis
CYP3A5 = assay: Fraction unbound in human liver microsomes containing CYP3A5 after 60 mins; format: ADME
Cytochrome P450 3A4 [10] = molecular target: T4, Cytochrome P450 3A4; assay: Activity of human recombinant CYP3A4 in supersomes assessed as intrinsic clearance for enzyme-mediated drug metabolism by LC/MS analysis; format: ADME; method in brief: as §1
[11] = Cmax in chronic myeloid leukemia patient at 400 mg, qd by multiple dose study; format: ADME, organism-based; design: dose 400 mg; conditions: human, in vivo
[12] = Oral bioavailability in chronic myeloid leukemia patient; format: ADME, organism-based; conditions: human, in vivo

T4 sequence (P08684 whole entry): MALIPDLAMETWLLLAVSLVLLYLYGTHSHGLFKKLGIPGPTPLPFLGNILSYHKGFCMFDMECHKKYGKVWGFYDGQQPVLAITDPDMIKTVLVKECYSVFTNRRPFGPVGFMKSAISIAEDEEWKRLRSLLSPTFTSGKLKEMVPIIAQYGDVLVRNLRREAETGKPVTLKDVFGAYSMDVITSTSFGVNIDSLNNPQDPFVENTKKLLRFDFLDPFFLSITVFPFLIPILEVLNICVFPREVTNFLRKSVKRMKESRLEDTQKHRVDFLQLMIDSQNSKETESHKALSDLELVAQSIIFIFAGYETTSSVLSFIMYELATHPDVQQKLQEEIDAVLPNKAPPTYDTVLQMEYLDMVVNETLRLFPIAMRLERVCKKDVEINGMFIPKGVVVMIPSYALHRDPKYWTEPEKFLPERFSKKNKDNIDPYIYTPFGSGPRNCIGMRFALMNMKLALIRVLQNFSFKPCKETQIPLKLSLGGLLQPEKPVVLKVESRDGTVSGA
T5 sequence (P10635 whole entry): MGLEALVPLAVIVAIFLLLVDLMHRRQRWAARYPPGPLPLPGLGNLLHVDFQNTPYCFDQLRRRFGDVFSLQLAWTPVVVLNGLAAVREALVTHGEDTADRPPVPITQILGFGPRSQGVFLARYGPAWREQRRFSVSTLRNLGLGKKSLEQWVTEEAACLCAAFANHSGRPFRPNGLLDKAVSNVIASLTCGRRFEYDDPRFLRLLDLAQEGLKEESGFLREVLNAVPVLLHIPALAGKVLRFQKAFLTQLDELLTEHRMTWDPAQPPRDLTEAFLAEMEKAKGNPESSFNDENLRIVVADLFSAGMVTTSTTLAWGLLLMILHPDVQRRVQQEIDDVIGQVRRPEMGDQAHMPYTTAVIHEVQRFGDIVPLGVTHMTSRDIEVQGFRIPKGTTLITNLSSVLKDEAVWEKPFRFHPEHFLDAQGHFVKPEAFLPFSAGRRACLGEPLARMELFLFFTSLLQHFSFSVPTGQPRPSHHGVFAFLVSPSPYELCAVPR
T3 sequence (P20815 whole entry): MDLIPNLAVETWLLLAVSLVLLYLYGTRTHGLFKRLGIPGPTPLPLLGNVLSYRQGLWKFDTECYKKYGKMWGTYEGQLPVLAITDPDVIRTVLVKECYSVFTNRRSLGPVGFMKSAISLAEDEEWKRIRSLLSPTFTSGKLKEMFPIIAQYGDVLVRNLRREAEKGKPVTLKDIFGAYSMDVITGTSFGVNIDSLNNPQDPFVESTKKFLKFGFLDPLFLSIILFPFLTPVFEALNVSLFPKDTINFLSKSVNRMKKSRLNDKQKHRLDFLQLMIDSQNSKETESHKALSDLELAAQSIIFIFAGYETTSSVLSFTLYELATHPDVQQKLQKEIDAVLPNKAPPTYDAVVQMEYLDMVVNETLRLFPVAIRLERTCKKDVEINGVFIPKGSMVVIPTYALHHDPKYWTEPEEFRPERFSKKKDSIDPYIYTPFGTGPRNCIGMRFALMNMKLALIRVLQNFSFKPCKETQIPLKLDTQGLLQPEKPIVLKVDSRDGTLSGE

CL (Cytochrome P450 2C8 [1])	CL (Cytochrome P450 1A2 [2])	fraction unbound at 1 h (CYP2C8)	CL (Cytochrome P450 3A5 [3])	Drug metabolism (Cytochrome P450 2C8 [4])	fraction unbound at 1 h (CYP1A2)	fraction unbound at 1 h (CYP2D6)	Drug metabolism (Cytochrome P450 3A4 [5])	Drug metabolism (Cytochrome P450 2D6 [6])	Drug metabolism (Cytochrome P450 1A2 [7])	Drug metabolism (Cytochrome P450 3A5 [8])	fraction unbound at 1 h (CYP3A4)	CL (Cytochrome P450 2D6 [9])	fraction unbound at 1 h (CYP3A5)	CL (Cytochrome P450 3A4 [10])	Cmax [11]	bioavailability [12]	SMILES
0.06 µL/min	0.03 µL/min	0.8	0.09 µL/min	metabolite_detected	0.8	0.8	metabolite_detected	metabolite_not_detected	metabolite_not_detected	metabolite_not_detected	0.8	0.05 µL/min	0.8	0.5 µL/min	–	–	CS(=O)(=O)O.Cc1ccc(NC(=O)c2ccc(CN3CCNCC3)cc2)cc1Nc1nccc(-c2cccnc2)n1
–	–	–	–	–	–	–	–	–	–	–	–	–	–	–	2200 ng/mL	> 97%	CS(=O)(=O)O.Cc1ccc(NC(=O)c2ccc(CN3CCN(C)CC3)cc2)cc1Nc1nccc(-c2cccnc2)n1 [IMATINIB MESYLATE]
